Results as given in ChEMBL document CHEMBL4312019, “Design, synthesis, and evaluation of compounds capable of reducing Pseudomonas aeruginosa virulence” (Eur J Med Chem, 2020).
In brackets after ≈: the same amount, converted by molar mass. Activity calls are given as the source filed them. No cut-off for these calls is given here.

Experiments:
[1] = molecular target: Muscarinic acetylcholine receptor M1 (Homo sapiens) (UniProt P11229); test: Displacement of [3H]-QNB/[3H]-NMS from human recombinant muscarinic acetylcholine M1 receptor expressed in stable CHO cells incubated for 90 mins by microbeta scintillation counting method; assay type: cell-based
Sequence of Muscarinic acetylcholine receptor M1 (Homo sapiens) (P11229 whole entry): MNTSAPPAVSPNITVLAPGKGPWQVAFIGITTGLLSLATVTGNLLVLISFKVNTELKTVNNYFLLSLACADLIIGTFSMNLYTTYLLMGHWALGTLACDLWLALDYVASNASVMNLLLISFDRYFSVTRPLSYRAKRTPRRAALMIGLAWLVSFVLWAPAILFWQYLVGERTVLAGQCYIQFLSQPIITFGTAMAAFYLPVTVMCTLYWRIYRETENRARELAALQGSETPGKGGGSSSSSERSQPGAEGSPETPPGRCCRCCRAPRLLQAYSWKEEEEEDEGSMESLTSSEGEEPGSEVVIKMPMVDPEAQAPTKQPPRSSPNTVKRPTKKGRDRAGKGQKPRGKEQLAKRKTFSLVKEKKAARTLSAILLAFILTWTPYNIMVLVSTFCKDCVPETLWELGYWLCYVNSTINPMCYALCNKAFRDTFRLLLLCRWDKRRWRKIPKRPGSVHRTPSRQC

[2] = system: NIH3T3; test: Cytotoxicity against mouse NIH/3T3 cells measured after 72 hrs by MTT assay; assay type: cell-based; conditions: NIH3T3, 72 h
[3] = molecular target: 5-hydroxytryptamine receptor 1B (Homo sapiens) (UniProt P28222); test: Displacement of [3H]-5-CT from human recombinant 5HT1B receptor expressed in stable HEK cells at 10 uM incubated for 90 mins by microbeta scintillation counting method; assay type: cell-based
Sequence of 5-hydroxytryptamine receptor 1B (Homo sapiens) (P28222 whole entry): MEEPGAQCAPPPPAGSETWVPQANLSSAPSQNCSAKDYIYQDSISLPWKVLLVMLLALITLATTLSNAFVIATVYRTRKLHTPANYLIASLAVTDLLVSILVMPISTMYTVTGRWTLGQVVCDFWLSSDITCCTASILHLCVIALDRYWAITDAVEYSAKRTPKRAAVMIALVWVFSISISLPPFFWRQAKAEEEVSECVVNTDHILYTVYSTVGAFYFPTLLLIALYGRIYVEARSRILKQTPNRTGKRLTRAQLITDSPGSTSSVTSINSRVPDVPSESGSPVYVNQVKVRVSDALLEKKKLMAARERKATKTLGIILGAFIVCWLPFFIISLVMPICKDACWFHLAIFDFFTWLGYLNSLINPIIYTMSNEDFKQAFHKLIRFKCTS
Method in brief: (§1)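 Primary radioligand binding screen run by the NIMH Psychoactive Drug Screening Program, with one test level of 10 μM. The read-out was inhibition of radioligand binding at each receptor.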

[4] = molecular target: 5-hydroxytryptamine receptor 1E (Homo sapiens) (UniProt P28566); test: Displacement of [3H]-5-HT from human recombinant 5HT1E receptor expressed in stable HEK cells at 10 uM incubated for 90 mins by microbeta scintillation counting method; assay type: cell-based; method in brief: as §1
[5] = molecular target: 5-hydroxytryptamine receptor 2A (Homo sapiens) (UniProt P28223); test: Displacement of [3H]-ketanserin from human recombinant 5HT2A receptor expressed in HEKT cells at 10 uM incubated for 90 mins by microbeta scintillation counting method; assay type: cell-based; method in brief: as §1
[6] = molecular target: 5-hydroxytryptamine receptor 2B (Homo sapiens) (UniProt P41595); test: Displacement of [3H]-LSD from human recombinant 5HT2B receptor expressed in stable HEK cells at 10 uM incubated for 90 mins by microbeta scintillation counting method; assay type: cell-based; method in brief: as §1
Sequence of 5-hydroxytryptamine receptor 2B (Homo sapiens) (P41595 whole entry): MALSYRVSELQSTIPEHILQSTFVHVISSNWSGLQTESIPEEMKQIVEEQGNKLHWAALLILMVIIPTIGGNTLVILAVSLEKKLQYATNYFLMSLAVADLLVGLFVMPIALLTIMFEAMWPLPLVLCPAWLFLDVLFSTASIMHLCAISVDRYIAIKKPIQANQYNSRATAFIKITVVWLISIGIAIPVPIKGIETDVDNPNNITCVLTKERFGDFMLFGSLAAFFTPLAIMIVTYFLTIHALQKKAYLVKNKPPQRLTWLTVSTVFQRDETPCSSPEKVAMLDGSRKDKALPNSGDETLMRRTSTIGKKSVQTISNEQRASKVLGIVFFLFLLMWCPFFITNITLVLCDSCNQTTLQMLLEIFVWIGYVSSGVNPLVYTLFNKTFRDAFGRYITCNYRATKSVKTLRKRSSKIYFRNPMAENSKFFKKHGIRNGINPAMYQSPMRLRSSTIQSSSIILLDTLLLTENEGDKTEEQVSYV

[7] = molecular target: 5-hydroxytryptamine receptor 2C (Homo sapiens) (UniProt P28335); test: Displacement of [3H]-Mesulergin from human recombinant 5HT2C receptor expressed in CHO cells at 10 uM incubated for 90 mins by microbeta scintillation counting method; assay type: cell-based; method in brief: as §1
[8] = molecular target: 5-hydroxytryptamine receptor 3A (Homo sapiens) (UniProt P46098); test: Displacement of [3H]-GR65630 from human recombinant 5HT3 receptor expressed in HEKT cells at 10 uM incubated for 90 mins by microbeta scintillation counting method; assay type: cell-based; method in brief: as §1
[9] = molecular target: Alpha-1A adrenergic receptor (Homo sapiens) (UniProt P35348); test: Displacement of [3H]-prazosin from human recombinant alpha1A adrenergic receptor at 10 uM incubated for 90 mins by microbeta scintillation counting method; method in brief: as §1
Sequence of Alpha-1A adrenergic receptor (Homo sapiens) (P35348 whole entry): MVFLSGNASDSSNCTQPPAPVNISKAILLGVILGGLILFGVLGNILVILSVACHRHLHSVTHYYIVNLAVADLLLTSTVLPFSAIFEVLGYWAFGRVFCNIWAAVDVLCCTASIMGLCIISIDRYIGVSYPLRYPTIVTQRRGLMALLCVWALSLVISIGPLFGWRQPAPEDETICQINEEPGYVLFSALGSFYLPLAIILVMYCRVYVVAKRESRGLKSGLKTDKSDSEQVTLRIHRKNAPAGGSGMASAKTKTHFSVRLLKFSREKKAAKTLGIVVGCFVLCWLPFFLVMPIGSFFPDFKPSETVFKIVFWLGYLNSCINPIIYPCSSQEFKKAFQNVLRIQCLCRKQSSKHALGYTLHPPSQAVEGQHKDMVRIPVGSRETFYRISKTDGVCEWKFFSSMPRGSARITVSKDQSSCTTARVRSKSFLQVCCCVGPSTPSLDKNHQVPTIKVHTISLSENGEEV

[10] = molecular target: Alpha-1B adrenergic receptor (Homo sapiens) (UniProt P35368); test: Displacement of [3H]-8-OH-DPAT from human recombinant alpha1B adrenergic receptor expressed in HEKT cells at 10 uM incubated for 90 mins by microbeta scintillation counting method; assay type: cell-based; method in brief: as §1
[11] = molecular target: Beta-1 adrenergic receptor (Homo sapiens) (UniProt P08588); test: Displacement of [125I]-pindolol from recombinant human beta1 adrenergic receptor expressed in CHO Flp-In cells incubated for 90 mins by microbeta scintillation counting method; assay type: cell-based
[12] = species: Rattus norvegicus; test: Displacement of [3H]-Flunitrazepam from BZP receptor in rat brain at 10 uM incubated for 90 mins by microbeta scintillation counting method; assay type: tissue-based; method in brief: as §1
[13] = molecular target: D(1A) dopamine receptor (Homo sapiens) (UniProt P21728); test: Displacement of [3H]-SCH23390 from human recombinant dopamine D1 receptor expressed in HEKT cells incubated for 90 mins by microbeta scintillation counting method; assay type: cell-based
[14] = molecular target: D(3) dopamine receptor (Homo sapiens) (UniProt P35462); test: Displacement of [3H]-N-methylspiperone from human recombinant dopamine D3 receptor expressed in HEKT cells incubated for 90 mins by microbeta scintillation counting method; assay type: cell-based
[15] = molecular target: D(4) dopamine receptor (Homo sapiens) (UniProt P21917); test: Displacement of [3H]-methylspiperone from human recombinant dopamine D4 receptor expressed in stable HEK cells incubated for 90 mins by microbeta scintillation counting method; assay type: cell-based
[16] = molecular target: D(1B) dopamine receptor (Homo sapiens) (UniProt P21918); test: Displacement of [3H]-SCH23390 from human recombinant dopamine D5 receptor expressed in HEKT cells incubated for 90 mins by microbeta scintillation counting method; assay type: cell-based
[17] = molecular target: GABA-A receptor; anion channel (Rattus norvegicus) (UniProt O09028+P15431+P18506+P18508+P19969+P20236+P23574+P23576+P28471+P28473+P30191+P62813+P63079+P63138+Q91ZM7+Q9ES14); test: Displacement of [3H]-Muscimol from GABAA receptor in rat brain incubated for 90 mins by microbeta scintillation counting method; assay type: tissue-based
[18] = molecular target: Delta-type opioid receptor (Homo sapiens) (UniProt P41143); test: Displacement of [3H]-DADLE from human recombinant DOR receptor expressed in stable HEK cells incubated for 90 mins by microbeta scintillation counting method; assay type: cell-based
Sequence of Delta-type opioid receptor (Homo sapiens) (P41143 whole entry): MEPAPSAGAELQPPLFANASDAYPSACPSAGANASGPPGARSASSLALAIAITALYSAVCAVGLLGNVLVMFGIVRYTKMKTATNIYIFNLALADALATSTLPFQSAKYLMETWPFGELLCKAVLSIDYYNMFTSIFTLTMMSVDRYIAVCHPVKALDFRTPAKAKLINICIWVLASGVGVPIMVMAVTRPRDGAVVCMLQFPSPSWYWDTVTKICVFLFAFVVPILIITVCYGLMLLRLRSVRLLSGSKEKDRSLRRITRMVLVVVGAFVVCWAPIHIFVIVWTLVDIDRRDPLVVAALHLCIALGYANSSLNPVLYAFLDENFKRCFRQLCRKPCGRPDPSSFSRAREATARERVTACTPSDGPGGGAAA

[19] = molecular target: Mu-type opioid receptor (Homo sapiens) (UniProt P35372); test: Displacement of [3H]-DAMGO from human recombinant MOR receptor expressed in stable HEK cells incubated for 90 mins by microbeta scintillation counting method; assay type: cell-based
Sequence of Mu-type opioid receptor (Homo sapiens) (P35372 whole entry): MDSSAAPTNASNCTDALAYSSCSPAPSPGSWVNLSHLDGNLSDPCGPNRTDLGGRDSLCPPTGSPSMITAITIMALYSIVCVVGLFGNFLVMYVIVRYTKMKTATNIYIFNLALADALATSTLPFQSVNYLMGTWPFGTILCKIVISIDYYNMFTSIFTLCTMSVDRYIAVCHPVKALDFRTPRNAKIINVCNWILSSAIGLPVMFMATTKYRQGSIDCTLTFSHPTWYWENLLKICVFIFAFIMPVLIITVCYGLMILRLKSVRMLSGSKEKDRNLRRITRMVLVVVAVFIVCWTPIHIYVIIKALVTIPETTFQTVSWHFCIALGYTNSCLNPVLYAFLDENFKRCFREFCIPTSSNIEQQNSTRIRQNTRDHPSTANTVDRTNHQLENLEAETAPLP

[20] = molecular target: Histamine H2 receptor (Homo sapiens) (UniProt P25021); test: Displacement of [125I]-Iodoaminopotentidine from human recombinant histamine H2 receptor expressed in stable HEK cells incubated for 90 mins by microbeta scintillation counting method; assay type: cell-based
[21] = molecular target: Histamine H3 receptor (Homo sapiens) (UniProt Q9Y5N1); test: Displacement of [3H]-alpha-methylhistamine from human recombinant histamine H3 receptor expressed in Flp-In HEK cells incubated for 90 mins by microbeta scintillation counting method; assay type: cell-based
Sequence of Histamine H3 receptor (Homo sapiens) (Q9Y5N1 whole entry): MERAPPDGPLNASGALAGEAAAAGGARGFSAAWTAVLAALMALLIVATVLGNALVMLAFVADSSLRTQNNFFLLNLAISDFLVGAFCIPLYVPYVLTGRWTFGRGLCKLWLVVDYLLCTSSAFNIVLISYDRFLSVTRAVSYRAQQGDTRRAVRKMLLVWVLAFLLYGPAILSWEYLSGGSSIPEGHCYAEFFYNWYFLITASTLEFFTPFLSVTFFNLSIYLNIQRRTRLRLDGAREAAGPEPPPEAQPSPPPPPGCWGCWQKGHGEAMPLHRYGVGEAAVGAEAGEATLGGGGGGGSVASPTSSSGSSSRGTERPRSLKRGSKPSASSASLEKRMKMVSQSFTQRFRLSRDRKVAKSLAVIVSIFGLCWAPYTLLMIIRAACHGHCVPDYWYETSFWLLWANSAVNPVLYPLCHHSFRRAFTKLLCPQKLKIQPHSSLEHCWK

[22] = molecular target: Histamine H4 receptor (Homo sapiens) (UniProt Q9H3N8); test: Displacement of [3H]-Histamine from human recombinant histamine H4 receptor expressed in HEKT cells incubated for 90 mins by microbeta scintillation counting method; assay type: cell-based
[23] = molecular target: Muscarinic acetylcholine receptor M2 (Homo sapiens) (UniProt P08172); test: Displacement of [3H]-QNB/[3H]-NMS from human recombinant muscarinic acetylcholine M2 receptor expressed in stable CHO cells incubated for 90 mins by microbeta scintillation counting method; assay type: cell-based
[24] = molecular target: Muscarinic acetylcholine receptor M3 (Homo sapiens) (UniProt P20309); test: Displacement of [3H]-QNB/[3H]-NMS from human recombinant muscarinic acetylcholine M3 receptor expressed in stable CHO cells incubated for 90 mins by microbeta scintillation counting method; assay type: cell-based
Sequence of Muscarinic acetylcholine receptor M3 (Homo sapiens) (P20309 whole entry, looked up): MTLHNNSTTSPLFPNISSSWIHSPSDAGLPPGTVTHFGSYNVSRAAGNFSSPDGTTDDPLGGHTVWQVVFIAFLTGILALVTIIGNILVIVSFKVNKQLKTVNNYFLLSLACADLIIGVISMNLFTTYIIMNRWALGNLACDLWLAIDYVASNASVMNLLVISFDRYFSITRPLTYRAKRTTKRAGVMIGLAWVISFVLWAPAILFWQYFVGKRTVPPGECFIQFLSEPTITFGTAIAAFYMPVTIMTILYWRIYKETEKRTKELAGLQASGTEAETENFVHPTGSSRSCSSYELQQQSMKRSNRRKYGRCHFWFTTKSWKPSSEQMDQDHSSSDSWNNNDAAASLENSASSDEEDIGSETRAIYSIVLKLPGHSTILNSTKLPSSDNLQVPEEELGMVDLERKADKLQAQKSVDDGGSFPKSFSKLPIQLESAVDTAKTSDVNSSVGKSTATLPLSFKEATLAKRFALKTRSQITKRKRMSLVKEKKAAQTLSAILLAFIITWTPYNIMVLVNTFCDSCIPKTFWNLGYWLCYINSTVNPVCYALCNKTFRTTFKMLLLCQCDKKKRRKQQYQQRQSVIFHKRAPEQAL

[25] = molecular target: Muscarinic acetylcholine receptor M5 (Homo sapiens) (UniProt P08912); test: Displacement of [3H]-QNB/[3H]-NMS from human recombinant muscarinic acetylcholine M5 receptor expressed in stable CHO cells incubated for 90 mins by microbeta scintillation counting method; assay type: cell-based
Sequence of Muscarinic acetylcholine receptor M5 (Homo sapiens) (P08912 whole entry): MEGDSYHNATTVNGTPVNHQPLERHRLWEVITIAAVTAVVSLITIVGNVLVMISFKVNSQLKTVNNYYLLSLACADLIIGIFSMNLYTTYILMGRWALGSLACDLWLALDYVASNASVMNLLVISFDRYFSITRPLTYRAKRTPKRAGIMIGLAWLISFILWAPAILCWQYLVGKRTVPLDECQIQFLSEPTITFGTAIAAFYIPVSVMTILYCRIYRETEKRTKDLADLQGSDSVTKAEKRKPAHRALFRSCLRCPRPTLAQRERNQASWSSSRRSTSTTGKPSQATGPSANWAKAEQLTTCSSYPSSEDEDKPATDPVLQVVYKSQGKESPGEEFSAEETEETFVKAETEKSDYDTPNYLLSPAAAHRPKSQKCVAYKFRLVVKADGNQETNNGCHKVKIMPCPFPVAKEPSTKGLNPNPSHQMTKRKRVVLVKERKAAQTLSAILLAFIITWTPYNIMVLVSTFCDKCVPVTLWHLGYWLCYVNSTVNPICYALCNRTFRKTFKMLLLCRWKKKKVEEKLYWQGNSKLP

[26] = molecular target: Sodium-dependent noradrenaline transporter (Homo sapiens) (UniProt P23975); test: Displacement of [3H]-Nisoxetine from human recombinant NET receptor expressed in stable HEK cells incubated for 90 mins by microbeta scintillation counting method; assay type: cell-based
[27] = species: Rattus norvegicus; test: Displacement of [3H]-PK11195 from PBR in rat brain incubated for 90 mins by microbeta scintillation counting method; assay type: tissue-based
[28] = molecular target: Sigma intracellular receptor 2 (Homo sapiens) (UniProt Q5BJF2); test: Displacement of [3H]-[…] from human recombinant sigma2 receptor expressed in HEKT cells incubated for 90 mins by microbeta scintillation counting method; assay type: cell-based
Sequence of Sigma intracellular receptor 2 (Homo sapiens) (Q5BJF2 whole entry): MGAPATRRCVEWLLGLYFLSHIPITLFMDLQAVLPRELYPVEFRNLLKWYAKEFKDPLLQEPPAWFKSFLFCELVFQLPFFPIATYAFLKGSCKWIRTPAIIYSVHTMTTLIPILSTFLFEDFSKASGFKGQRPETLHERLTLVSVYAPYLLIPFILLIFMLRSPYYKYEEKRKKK

[29] = molecular target: Sodium-dependent serotonin transporter (Homo sapiens) (UniProt P31645); test: Displacement of [3H]-citalopram from recombinant human SERT expressed in HEK cell membranes at 10 uM incubated for 90 mins by scintillation counting method; method in brief: as §1
Sequence of Sodium-dependent serotonin transporter (Homo sapiens) (P31645 whole entry, looked up): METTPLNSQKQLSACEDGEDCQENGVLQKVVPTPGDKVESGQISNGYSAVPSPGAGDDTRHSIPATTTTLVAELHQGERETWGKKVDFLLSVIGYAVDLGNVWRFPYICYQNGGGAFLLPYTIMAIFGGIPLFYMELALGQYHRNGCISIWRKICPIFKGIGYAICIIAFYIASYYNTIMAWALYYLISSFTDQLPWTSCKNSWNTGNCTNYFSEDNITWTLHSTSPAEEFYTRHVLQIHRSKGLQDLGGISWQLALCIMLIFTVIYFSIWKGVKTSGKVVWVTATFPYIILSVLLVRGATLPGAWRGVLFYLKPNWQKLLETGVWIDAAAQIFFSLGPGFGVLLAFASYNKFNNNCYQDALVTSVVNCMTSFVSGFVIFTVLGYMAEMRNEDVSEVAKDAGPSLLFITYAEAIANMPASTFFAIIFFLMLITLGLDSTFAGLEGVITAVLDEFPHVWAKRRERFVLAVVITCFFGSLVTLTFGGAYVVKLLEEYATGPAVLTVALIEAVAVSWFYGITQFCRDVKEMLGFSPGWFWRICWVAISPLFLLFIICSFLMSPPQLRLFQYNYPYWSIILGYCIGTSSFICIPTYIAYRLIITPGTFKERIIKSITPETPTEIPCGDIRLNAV

`Cn1c2cccc(=O)c-2nc2ccccc21` [PYOCYANIN] was tested, and the inhibition [1] was “inactive”, the IC50 [2] was 3.66 µg/mL (≈ 17.4 µM) and the inhibition [3] was “inactive”. For the same molecule, the inhibition [4] was “inactive”, the inhibition [5] was “inactive” and the inhibition [6] was “inactive”. The inhibition [7] was “inactive”, the inhibition [8] was “inactive” and the inhibition [9] was “inactive”. The inhibition [10] was “inactive”, the inhibition [11] was “inactive” and the inhibition [12] was “inactive”. For the same molecule, the inhibition [13] was “inactive”, the inhibition [14] was “inactive” and the inhibition [15] was “inactive”. The inhibition [16] was “inactive”, the inhibition [17] was “inactive” and the inhibition [18] was “inactive”. For the same molecule, the inhibition [19] was “inactive”, the inhibition [20] was “inactive” and the inhibition [21] was “inactive”. The inhibition [22] was “inactive”, the inhibition [23] was “inactive” and the inhibition [24] was “inactive”. For the same molecule, the inhibition [25] was “inactive”, the inhibition [26] was “inactive” and the inhibition [27] was “inactive”. For the same molecule, the inhibition [28] was “inactive” and the inhibition [29] was “inactive”.
